Active and inactive are the calls of the source. No cut-off for these calls is given here.
Tests used:
RPMI-8226 = test: Cytotoxicity against human RPMI8226 cells assessed as growth inhibition after 48 hrs by SRB assay; type: functional; settings: RPMI-8226, 48 h
MDA-MB-231 = test: Cytotoxicity against human MDA-MB-231 cells assessed as growth inhibition after 48 hrs by SRB assay; type: functional; settings: MDA-MB-231, 48 h
Tubulin (Homo sapiens) = Tubulin (Homo sapiens) (UniProt P68371+Q9H4B7+P0DPH7+P68366+Q13509+Q71U36+P04350+Q3ZCM7+P07437+P68363+Q9BQE3+Q6PEY2+Q13885+Q9BVA1+Q9BUF5); test: Induction of microtubule disruption in human HeLa cells assessed as multipolarization of spindle at 5 times IC50 incubated for 18 hrs by indirect immunofluorescence analysis relative to vehicle-treated control; type: cell-based
Outline: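 Mitotic spindles and microtubules were imaged by indirect immunofluorescence with a β-tubulin antibody and compared with vehicle-treated cells.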

IGROV-1 = test: Cytotoxicity against human IGROV1 cells assessed as growth inhibition after 48 hrs by SRB assay; type: functional; settings: IGROV-1, 48 h
HCT-15 = test: Cytotoxicity against human HCT15 cells assessed as growth inhibition after 48 hrs by SRB assay; type: functional; settings: HCT-15, 48 h
HT-29 = test: Cytotoxicity against human HT-29 cells assessed as growth inhibition after 48 hrs by SRB assay; type: functional; settings: HT-29, 48 h
HeLa [1] = test: Antiproliferative activity against human HeLa cells after 48 hrs by SRB assay; type: functional, cell-based
Outline: (§1)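 SRB assay; IC50 is the mean of three independent experiments, each run in triplicate. Cells were kept at 37 °C under 5% CO2. HeLa and SK-OV-3 lines (parental and MDR1-M6/6) were grown in Basal Medium Eagle with 10% FBS, 1% GlutaMAX and 50 µg/mL gentamycin. HeLa WTβIII was grown in DMEM with 10% FBS.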

HL-60(TB) = test: Cytotoxicity against human HL-60(TB) cells assessed as growth inhibition after 48 hrs by SRB assay; type: functional; settings: HL-60, 48 h
HeLa [2] = test: Cell cycle arrest in human HeLa cells assessed as accumulation at G2/M phase at 5 times IC50 after 18 hrs by flow cytometry (reference value: 17.11 +/- 1.09%); type: functional
UACC-62 = test: Cytotoxicity against human UACC62 cells assessed as growth inhibition after 48 hrs by SRB assay; type: functional; settings: UACC-62, 48 h
Tubulin (Bos taurus) [3] = biological target: T1, Tubulin (Bos taurus) (UniProt Q6B856+Q862L2+Q862F3); test: Displacement of [3H]colchicine from tubulin in bovine brain homogenate at 1 uM incubated for 10 mins by DEAE-cellulose filter assay; type: tissue-based
HeLa [4] = test: Antiproliferative activity against multidrug resistant human HeLa cells expressing wild type beta3 tubulin after 48 hrs by SRB assay; type: functional, cell-based; outline: as §1
NCI-H226 = test: Cytotoxicity against human NCI-H226 cells assessed as growth inhibition after 48 hrs by SRB assay; type: functional; settings: NCI-H226, 48 h
Malme-3M = test: Cytotoxicity against human MALME-3M cells assessed as growth inhibition after 48 hrs by SRB assay; type: functional
SK-MEL-28 = test: Cytotoxicity against human SK-MEL-28 cells assessed as growth inhibition after 48 hrs by SRB assay; type: functional; settings: SK-MEL-28, 48 h
UO-31 = test: Cytotoxicity against human UO31 cells assessed as growth inhibition after 48 hrs by SRB assay; type: functional; settings: UO-31, 48 h
MDA-MB-435 = test: Cytotoxicity against human MDA-MB-435 cells assessed as growth inhibition after 48 hrs by SRB assay; type: functional, cell-based
NCI-H460 = test: Cytotoxicity against human NCI-H460 cells assessed as growth inhibition after 48 hrs by SRB assay; type: functional; settings: NCI-H460, 48 h
SK-OV-3 [5] = test: Relative ratio of IC50 for human SKOV3 cells expressing MDR1-M6/6 to IC50 for human SKOV3 cells; type: functional
Outline: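 Rr is the IC50 in Pgp-expressing SK-OV-3 MDR1-M6/6 cells divided by the IC50 in parental SK-OV-3 cells. Both IC50s come from the SRB assay, averaging three independent experiments run in triplicate.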

MDA-MB-468 = test: Cytotoxicity against human MDA-MB-468 cells assessed as growth inhibition after 48 hrs by SRB assay; type: functional; settings: MDA-MB-468, 48 h
MCF7 = test: Cytotoxicity against human MCF7 cells assessed as growth inhibition after 48 hrs by SRB assay; type: functional; settings: MCF7, 48 h
SK-OV-3 [6] = test: Cytotoxicity against human SKOV3 cells assessed as growth inhibition after 48 hrs by SRB assay; type: functional, cell-based; settings: SK-OV-3, 48 h; outline: as §1
SF-295 = test: Cytotoxicity against human SF295 cells assessed as growth inhibition after 48 hrs by SRB assay; type: functional; settings: SF-295, 48 h
SK-MEL-5 = test: Cytotoxicity against human SK-MEL-5 cells assessed as growth inhibition after 48 hrs by SRB assay; type: functional; settings: SK-MEL-5, 48 h
M14 = test: Cytotoxicity against human M14 cells assessed as growth inhibition after 48 hrs by SRB assay; type: functional; settings: M14, 48 h
LOX IMVI = test: Cytotoxicity against human LOXIMVI cells assessed as growth inhibition after 48 hrs by SRB assay; type: functional
U-251 = test: Cytotoxicity against human U251 cells assessed as growth inhibition after 48 hrs by SRB assay; type: functional; settings: U-251, 48 h
TK-10 = test: Cytotoxicity against human TK10 cells assessed as growth inhibition after 48 hrs by SRB assay; type: functional; settings: TK-10, 48 h
HCC 2998 = test: Cytotoxicity against human HCC2998 cells assessed as growth inhibition after 48 hrs by SRB assay; type: functional; settings: HCC 2998, 48 h
SF-539 = test: Cytotoxicity against human SF539 cells assessed as growth inhibition after 48 hrs by SRB assay; type: functional; settings: SF-539, 48 h
HOP-92 = test: Cytotoxicity against human HOP92 cells assessed as growth inhibition after 48 hrs by SRB assay; type: functional; settings: HOP-92, 48 h
EKVX = test: Cytotoxicity against human EKVX cells assessed as growth inhibition after 48 hrs by SRB assay; type: functional
Tubulin (Bos taurus) [7] = biological target: T1, Tubulin (Bos taurus); test: Inhibition of [3H]colchicine binding to tubulin in bovine brain homogenate at 5 uM incubated for 10 mins by DEAE-cellulose filter assay; type: tissue-based
CAKI-1 = test: Cytotoxicity against human Caki1 cells assessed as growth inhibition after 48 hrs by SRB assay; type: functional; settings: CAKI-1, 48 h
OVCAR-3 = test: Cytotoxicity against human OVCAR3 cells assessed as growth inhibition after 48 hrs by SRB assay; type: functional; settings: OVCAR-3, 48 h
Tubulin = Tubulin (Bos taurus, UniProt Q6B856+Q862L2+Q862F3); test: Inhibition of tubulin assembly in bovine brain […] assessed as reduction in turbidity increase preincubated for 15 mins followed by GTP addition measured for 20 mins by spectrophotometric analysis
Outline: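 Purified bovine brain tubulin, 1.0 mg/mL (10 µM), was preincubated 15 min at 30 °C in 0.8 M monosodium glutamate (pH 6.6) with compound and 4% DMSO. Mixtures were chilled and 0.4 mM GTP added. Turbidity was followed for 20 min at 30 °C. IC50 is the concentration halving the turbidity increase, interpolated between tested concentrations.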

**Q.** Which results are given for `COc1ccc(N(C)c2ncnc3occ(C)c23)cc1`?
**A.** GI50 (RPMI-8226): < 0.01 µM; GI50 (MDA-MB-231): < 0.01 µM; Activity (Tubulin (Homo sapiens)): Active; GI50 (IGROV-1): < 0.01 µM; GI50 (HCT-15): < 0.01 µM; GI50 (HT-29): < 0.01 µM; IC50 (HeLa [1]): 0.0095 µM; GI50 (HL-60(TB)): < 0.01 µM; Activity (HeLa [2]): 66.99%; GI50 (UACC-62): 0.0296 µM; inhibition (Tubulin (Bos taurus) [3]): 71%; IC50 (HeLa [4]): 0.0081 µM; GI50 (NCI-H226): < 0.01 µM; GI50 (Malme-3M): 0.0387 µM; GI50 (SK-MEL-28): < 0.01 µM; GI50 (UO-31): < 0.01 µM; GI50 (MDA-MB-435): <0.01 µM; GI50 (NCI-H460): < 0.01 µM; Ratio IC50 (SK-OV-3 [5]): 1.1; GI50 (MDA-MB-468): < 0.01 µM; GI50 (MCF7): < 0.01 µM; GI50 (SK-OV-3 [6]): < 0.01 µM; IC50 (SK-OV-3 [6]): 0.0077 µM; GI50 (SF-295): < 0.01 µM; GI50 (SK-MEL-5): < 0.01 µM; GI50 (M14): < 0.01 µM; GI50 (LOX IMVI): < 0.01 µM; GI50 (U-251): < 0.01 µM; GI50 (TK-10): 0.0753 µM; GI50 (HCC 2998): < 0.01 µM; GI50 (SF-539): < 0.01 µM; GI50 (HOP-92): 0.0625 µM; GI50 (EKVX): < 0.01 µM; inhibition (Tubulin (Bos taurus) [7]): 96%; GI50 (CAKI-1): < 0.01 µM; GI50 (OVCAR-3): < 0.01 µM; IC50 (Tubulin): 3.3 µM

Reference: ChEMBL document CHEMBL4477200, “Design, Synthesis, and Preclinical Evaluation of 4-Substituted-5-methyl-furo[2,3-d]pyrimidines as Microtubule Targeting Agents That Are Effective against Multidrug Resistant Cancer Cells” (J Med Chem, 2016)
